The source made the active and inactive calls. The rule behind the calls is not given here.
Experiments:
MCF7 [1] = assay: Ratio of tamoxifen IC50 to compound IC50 for human MCF7 cells after 72 hrs by MTT assay; type: functional
MCF7 [2] = assay: Antiproliferative activity against human MCF7 cells after 72 hrs by MTT assay; type: functional, cell-based; conditions: MCF7, 72 h
Summary of the method: (§1)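 Cells were seeded in 96-well plates for 24 h, then exposed to a range of concentrations for 72 h in DMEM/F-12 with 5% FBS. DMSO vehicle controls were matched. MTT was added at 0.5 mg/ml for 2 h at 37 °C, solubilized in DMSO, and read at 570 nm. IC50 is the concentration giving 50% cell death relative to DMSO control. Mean ± SD, n = 6.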

MCF7 [3] = assay: Induction of apoptosis in human MCF7 cells assessed as caspase 3/7 activation after 72 hrs by luminescence assay; type: functional, cell-based
Summary of the method: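 MCF-7 cells were plated at 1×10^4 per well, incubated for 24 h, then treated for 72 h. Caspase-3/7 activity was measured with a Caspase-Glo luminogenic DEVD substrate, and luminescence was reported as relative light units. Compared with DMSO vehicle; mean ± SD, n = 6.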

MDA-MB-231 [4] = assay: Ratio of tamoxifen IC50 to compound IC50 for human MDA-MB-231 cells after 72 hrs by MTT assay; type: functional
MCF7 [5] = assay: Antiproliferative activity against human MCF7 cells at 5 uM after 72 hrs by MTT assay in presence of estradiol; type: functional, cell-based
Summary of the method: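 MCF-7 cells (ATCC) were maintained in DMEM/F-12 with 10% FBS at 37 °C and 5% CO2. They were seeded for 24 h, then treated with 5 µM test agent for 72 h in 5% FBS medium, with and without estradiol. Read-out was MTT absorbance at 570 nm, expressed as percent of control wells. Two experiments, each with six replicates; mean ± SD.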

MDA-MB-231 [6] = assay: Antiproliferative activity against human MDA-MB-231 cells after 72 hrs by MTT assay; type: functional, cell-based; conditions: MDA-MB-231, 72 h; summary of the method: as §1

In the case of C/C(=C(\c1ccccc1)c1ccc(OCCN2CCN(C)CC2)cc1)c1ccccc1, the “Ratio IC50” value (MCF7 [1]) is reported as 2, the IC50 (MCF7 [2]) is reported as 6.75 µM and the Activity (MCF7 [3]) is reported as “Active”. For the same molecule, the “Ratio IC50” value (MDA-MB-231 [4]) was 2, the Activity (MCF7 [5]) was “Active” and the IC50 (MDA-MB-231 [6]) was 10.5 µM.
Work on C/C(=C(\c1ccccc1)c1ccc(OCCN2CCN(C)CC2)cc1)c1ccc(F)cc1 yielded an IC50 (MCF7 [2]) of 86.3 µM and an IC50 (MDA-MB-231 [6]) of over 100 µM.
With C/C(=C(\c1ccccc1)c1ccc(OCCN2CCNCC2)cc1)c1ccccc1 the IC50 (MCF7 [2]) was over 100 µM and the IC50 (MDA-MB-231 [6]) was over 100 µM.
With C/C(=C(\c1ccccc1)c1ccc(OCCN2CCCCC2)cc1)c1ccc(F)cc1 the IC50 (MCF7 [2]) was 16.6 µM and the IC50 (MDA-MB-231 [6]) was 43 µM.
Molecule CC/C(=C(\c1ccccc1)c1ccc(OCCN(C)C)cc1)c1ccccc1 [TAMOXIFEN] has an IC50 (MCF7 [2]) of 28 µM and an IC50 (MDA-MB-231 [6]) of 64.8 µM.
In the case of C/C(=C(\c1ccccc1)c1ccc(OCCN2CCNCC2)cc1)c1ccc(F)cc1, the “Ratio IC50” value (MCF7 [1]) is reported as 2, the IC50 (MCF7 [2]) is reported as 5.58 µM and the Activity (MCF7 [3]) is reported as “Active”. For the same molecule, the “Ratio IC50” value (MDA-MB-231 [4]) was 2, the Activity (MCF7 [5]) was “Active” and the IC50 (MDA-MB-231 [6]) was 13 µM.
C/C(=C(\c1ccccc1)c1ccc(OCCN2CCCCC2)cc1)c1ccccc1 showed an IC50 (MCF7 [2]) of 55.5 µM and an IC50 (MDA-MB-231 [6]) of 73.5 µM.

From ChEMBL document CHEMBL2412972, “Design, synthesis and biological evaluation of novel triaryl (Z)-olefins as tamoxifen analogues” (Bioorg Med Chem Lett, 2013)
